Results taken from ChEMBL document CHEMBL5107948, “Activity-based protein profiling reveals deubiquitinase and aldehyde dehydrogenase targets of a cyanopyrrolidine probe” (RSC Med Chem, 2021).
The source made the active and inactive calls. No cut-off for these calls is given here.

How the values were obtained:
[1] = target: T1, Ubiquitin carboxyl-terminal hydrolase isozyme L3 (Homo sapiens, UniProt P15374); assay: Inhibition of GST-tagged recombinant UCHL3 (unknown origin) using Ub-Lys-TAMRA as substrate incubated for 30 mins by fluorescence polarization assay
T1 sequence (P15374 whole entry): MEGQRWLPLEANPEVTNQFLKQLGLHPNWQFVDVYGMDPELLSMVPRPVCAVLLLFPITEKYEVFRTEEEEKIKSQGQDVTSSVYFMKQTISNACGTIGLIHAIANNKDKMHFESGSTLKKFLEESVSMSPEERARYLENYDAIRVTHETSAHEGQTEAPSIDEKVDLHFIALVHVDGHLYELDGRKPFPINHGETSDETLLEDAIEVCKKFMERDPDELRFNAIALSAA
Summary of the method: (§1)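 Recombinant DUB (UCHL1 or UCHL3 at 5 nM) preincubated 30 min RT with 8-point compound dilutions in Tris pH 7.5/NaCl or Tris pH 7.5 buffer with Tween-20, BSA and 5 mM BME. Ub-Lys-TAMRA (50 nM) added; fluorescence polarization (Ex 540/Em 590 nm) read at once and after 2 h RT. Triplicate; four-parameter IC50.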

[2] = target: Ubiquitin carboxyl-terminal hydrolase isozyme L1 (Homo sapiens) (UniProt P09936); assay: Inhibition of GST-tagged recombinant UCHL1 (unknown origin) using Ub-Lys-TAMRA as substrate at 1 uM incubated for 30 mins by fluorescence polarization assay; summary of the method: as §1
Ubiquitin carboxyl-terminal hydrolase isozyme L1 (Homo sapiens), sequence (P09936 whole entry, looked up): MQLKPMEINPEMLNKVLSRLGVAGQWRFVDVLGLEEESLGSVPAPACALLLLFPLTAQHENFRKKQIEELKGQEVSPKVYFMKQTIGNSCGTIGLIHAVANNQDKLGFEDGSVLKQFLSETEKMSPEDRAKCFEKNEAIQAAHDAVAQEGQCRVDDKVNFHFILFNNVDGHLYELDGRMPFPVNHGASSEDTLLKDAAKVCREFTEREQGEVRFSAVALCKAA

[3] = target: T2, Ubiquitin carboxyl-terminal hydrolase isozyme L3 (Homo sapiens) (UniProt P15374); assay: Inhibition of UCHL3 in human HEK293 cells using HA-Ub-VME as substrate at 0.1 to 10 uM incubated for 1 hr by immunoblotting analysis; format: cell-based; conditions: dose 0.1-10 µM
T2 sequence (whole entry): T1 sequence (P15374 whole entry)
Summary of the method: (§2)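 Near-confluent HEK293 cells treated with compound in medium for 1 h at 37 °C, lysed in Tris/NP-40/CHAPS buffer with benzonase. Lysate (20 µg) reacted with HA-Ahx-Ahx-Ub-VME (0.5 µg) 15 min at room temperature, boiled 5 min at 95 °C in SDS loading buffer with BME, SDS-PAGE and immunoblot.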

[4] = target: Ubiquitin carboxyl-terminal hydrolase isozyme L1 (Homo sapiens) (UniProt P09936); assay: Inhibition of UCHL1 in human HEK293 cells at 130 to 2000 nM in presence of ABP MT16-205 by Competitive pulldown based immunoblotting analysis; format: cell-based; conditions: dose 130-2000 nM, DDE = dose-dependent effect
Summary of the method: (§3)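 Lysates AzTB-clicked, streptavidin bead pulldown (2 h RT), boiled elution, SDS-PAGE. Target detected by immunoblot: 3% BSA/TBS-T block, primary antibody 1.5 h RT or overnight at 4 °C, HRP secondary, chemiluminescence.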

[5] = target: 4-trimethylaminobutyraldehyde dehydrogenase (Homo sapiens) (UniProt P49189); assay: Inhibition of ALDH9A1 in human HEK293 cells at 130 to 2000 nM in presence of ABP MT16-205 by Competitive pulldown based immunoblotting analysis; format: cell-based; conditions: dose 130-2000 nM, DDE = dose-dependent effect; summary of the method: as §3
4-trimethylaminobutyraldehyde dehydrogenase (Homo sapiens), sequence (P49189 whole entry): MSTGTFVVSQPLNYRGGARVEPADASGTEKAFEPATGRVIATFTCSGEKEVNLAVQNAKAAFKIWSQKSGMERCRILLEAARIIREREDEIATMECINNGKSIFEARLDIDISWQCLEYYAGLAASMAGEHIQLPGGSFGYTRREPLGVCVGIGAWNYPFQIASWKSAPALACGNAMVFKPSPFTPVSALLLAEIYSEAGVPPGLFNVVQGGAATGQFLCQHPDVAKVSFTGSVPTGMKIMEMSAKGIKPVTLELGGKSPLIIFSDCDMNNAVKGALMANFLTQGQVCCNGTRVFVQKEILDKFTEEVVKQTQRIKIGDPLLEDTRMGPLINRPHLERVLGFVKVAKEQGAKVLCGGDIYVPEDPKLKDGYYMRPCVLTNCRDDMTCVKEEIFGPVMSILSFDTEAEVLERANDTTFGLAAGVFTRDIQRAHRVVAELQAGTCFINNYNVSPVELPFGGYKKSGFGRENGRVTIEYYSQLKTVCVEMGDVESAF

[6] = target: 4-trimethylaminobutyraldehyde dehydrogenase (Homo sapiens) (UniProt P49189); assay: Inhibition of ALDH9A1 in human HEK293 cells at 250 nM in presence of ABP MT16-205 by Competitive pulldown based immunoblotting analysis; format: cell-based; summary of the method: as §3
[7] = target: Ubiquitin carboxyl-terminal hydrolase isozyme L1 (Homo sapiens) (UniProt P09936); assay: Binding affinity to UCHL1 in human HEK293 cells at 130 to 500 nM in presence of ABP MT16-205 by LFQ-NanoLC-MS/MS analysis; format: cell-based; conditions: dose 130-500 nM, DDE = dose-dependent effect
Summary of the method: (§4)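 Competition format: HEK293 cells pre-treated 1 h with competitor or DMSO, then exposed to ABP MT16-205. Lysis in PBS/Triton/SDS buffer, AzRB click ligation, NeutrAvidin pulldown, on-bead TCEP/chloroacetamide treatment and overnight tryptic digestion. Label-free LC-MS/MS; two-sample t-test versus control (n=3, permutation FDR 0.01, S0=1).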

[8] = target: T3, Aldehyde dehydrogenase, mitochondrial (Homo sapiens) (UniProt P05091); assay: Binding affinity to ALDH2 in human HEK293 cells at 130 to 500 nM in presence of ABP MT16-205 by LFQ-NanoLC-MS/MS analysis; format: cell-based; conditions: dose 130-500 nM, DDE = dose-dependent effect; summary of the method: as §4
T3 sequence (whole entry): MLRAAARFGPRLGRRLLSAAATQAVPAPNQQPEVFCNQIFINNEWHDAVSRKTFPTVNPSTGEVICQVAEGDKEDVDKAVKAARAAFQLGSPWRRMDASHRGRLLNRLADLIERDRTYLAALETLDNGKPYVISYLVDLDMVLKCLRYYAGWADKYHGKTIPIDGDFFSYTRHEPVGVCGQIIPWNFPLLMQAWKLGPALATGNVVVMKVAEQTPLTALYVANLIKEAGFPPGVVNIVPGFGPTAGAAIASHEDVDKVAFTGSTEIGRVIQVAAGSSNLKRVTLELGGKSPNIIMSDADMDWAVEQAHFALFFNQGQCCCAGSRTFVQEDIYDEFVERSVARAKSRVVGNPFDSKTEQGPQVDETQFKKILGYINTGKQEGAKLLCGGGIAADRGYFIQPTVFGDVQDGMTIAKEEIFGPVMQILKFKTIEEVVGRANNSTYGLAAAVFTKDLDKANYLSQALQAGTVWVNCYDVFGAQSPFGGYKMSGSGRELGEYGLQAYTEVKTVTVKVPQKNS

[9] = target: Ubiquitin carboxyl-terminal hydrolase isozyme L1 (Homo sapiens) (UniProt P09936); assay: Inhibition of UCHL1 in human HEK293 cells assessed as reduction in UCHL1-Ub level using HA-Ub-VME as substrate at 0.001 to 30 uM incubated for 1 hr by immunoblotting analysis; format: cell-based; conditions: dose 0.001-30 µM; summary of the method: as §2
[10] = target: T3, Aldehyde dehydrogenase, mitochondrial (Homo sapiens); assay: Binding affinity to ALDH2 in human HEK293 cells assessed as fold change at 130 nM incubated for 3 to 6 hrs by LFQ-chemical proteomics analysis; format: cell-based; conditions: time 3-6 hrs
Summary of the method: (§5)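 HEK293 cells exposed to alkyne ABP or DMSO for 3, 6 or 18 h, washed, lysed in PBS/1% Triton X-100/0.1% SDS. Lysates (400 µg, biological triplicates) CuAAC-ligated to AzRB (100 µM, CuSO4 1 mM, TCEP 1 mM, TBTA 100 µM, 1 h RT). NeutrAvidin enrichment, on-bead TCEP/CAA reduction-alkylation, overnight trypsin digest at 37 °C, LC-MS/MS label-free quantification. Two-sample t-test against DMSO (n=3, permutation FDR 0.01, S0=1).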

[11] = target: Aldehyde dehydrogenase family 3 member A2 (Homo sapiens) (UniProt P51648); assay: Binding affinity to ALDH3A2 in human HEK293 cells assessed as fold change at 130 nM incubated for 3 to 6 hrs by LFQ-chemical proteomics analysis; format: cell-based; conditions: time 3-6 hrs; summary of the method: as §5
Aldehyde dehydrogenase family 3 member A2 (Homo sapiens), sequence (P51648 whole entry): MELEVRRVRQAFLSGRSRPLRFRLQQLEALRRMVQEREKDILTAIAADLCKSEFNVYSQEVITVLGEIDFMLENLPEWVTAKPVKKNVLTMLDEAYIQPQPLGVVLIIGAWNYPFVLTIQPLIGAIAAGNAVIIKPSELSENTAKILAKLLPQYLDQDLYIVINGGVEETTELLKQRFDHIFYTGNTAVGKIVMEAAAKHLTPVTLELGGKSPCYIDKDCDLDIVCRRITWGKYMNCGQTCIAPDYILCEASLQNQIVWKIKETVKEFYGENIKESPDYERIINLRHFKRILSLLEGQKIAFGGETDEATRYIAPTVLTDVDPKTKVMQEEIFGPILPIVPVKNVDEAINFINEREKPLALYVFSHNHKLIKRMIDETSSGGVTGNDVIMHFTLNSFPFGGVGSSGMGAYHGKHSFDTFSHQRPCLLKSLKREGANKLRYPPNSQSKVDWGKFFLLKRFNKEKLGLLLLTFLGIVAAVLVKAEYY

[12] = target: Ubiquitin carboxyl-terminal hydrolase isozyme L1 (Homo sapiens) (UniProt P09936); assay: Binding affinity to UCHL1 in human HEK293 cells assessed as fold change at 30 nM incubated for 3 to 18 hrs by LFQ-chemical proteomics analysis; format: cell-based; conditions: time 3-18 hrs; summary of the method: as §5
[13] = tested on: HEK293; assay: Binding affinity to ALDH in human HEK293 cells assessed as fold change at 30 nM incubated for 3 to 18 hrs by LFQ-chemical proteomics analysis; format: cell-based; conditions: time 3-18 hrs; summary of the method: as §5

| IC50 [1] | inhibition [2] | inhibition [3] | inhibition [4] | inhibition [5] | inhibition [6] | Activity [7] | Activity [8] | inhibition [9] | fold change (FC) [10] | fold change (FC) [11] | fold change (FC) [12] | Structure (SMILES) | fold change (FC) [13] |
| --- | --- | --- | --- | --- | --- | --- | --- | --- | --- | --- | --- | --- | --- |
| > 10 µM | Active | Active | Dde | Dde | Active | Dde | Dde |  |  |  |  | N#CN1CC[C@H](C(=O)Nc2ncc(-c3ccccc3)s2)C1 |  |
| > 10 µM | Active | Active |  |  |  |  |  | Active | > 64 | > 64 | > 16 | C#Cc1ccc(-c2cnc(NC(=O)[C@H]3CCN(C#N)C3)s2)cc1 | > 16 |
